Data: ChEMBL document CHEMBL1148178, “Dicranin, an antimicrobial and 15-lipoxygenase inhibitor from the moss Dicranum scoparium” (1993)

Legend:
Format in all cases: functional
Conditions in all cases: read-out: Diameter of inhibition zone
[1] = system: Geobacillus stearothermophilus; assay: Antibacterial activity against Bacillus stearothermophilus NCA 1518 at 1000 ug/disk after 24 hrs by disk diffusion assay
Procedure, shortened: (§1)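 Sterile 6 mm filter-paper disc bearing sample set in the centre of a Petri dish of 15 ml plate count agar. Overlaid with 3 ml soft nutrient agar (nutrient broth + 0.7% agar) seeded with 1% of a 16–18 h culture of the test strain. Read-out is the diameter of the growth-free zone around the disc.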

Bacillus cereus = assay: Antibacterial activity against Bacillus cereus NCIB 3329 at 500 ug/disk after 24 hrs by disk diffusion assay; procedure, shortened: as §1
Bacillus subtilis = assay: Antibacterial activity against Bacillus subtilis NCIB 3610 at 1000 ug/disk after 24 hrs by disk diffusion assay; procedure, shortened: as §1
Staphylococcus aureus = assay: Antibacterial activity against Staphylococcus aureus T-AQ 49/YF29 at 1000 ug/disk after 24 hrs by disk diffusion assay; procedure, shortened: as §1
Enterococcus faecalis = assay: Antibacterial activity against Streptococcus faecalis NCIB 775 at 1000 ug/disk after 24 hrs by disk diffusion assay
Procedure, shortened: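 Test material loaded onto 6 mm sterile filter-paper discs. Each disc sits at the centre of a plate of 15 ml plate count agar overlaid with 3 ml soft nutrient agar (nutrient broth + 0.7% agar) carrying 1% of a 16–18 h culture. Activity is read as the diameter of the no-growth zone around the disc.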

CCCCCC/C=C\CCCCCCCC(=O)O [PALMITOLEIC ACID] was tested, and the zone of inhibition at 1000 µg/disc [1] was 45 mm, the zone of inhibition at 500 µg/disc (Bacillus cereus) was 14 mm and the zone of inhibition at 1000 µg/disc (Bacillus subtilis) was 14 mm. The zone of inhibition at 1000 µg/disc (Staphylococcus aureus) was 22 mm and the zone of inhibition at 1000 µg/disc (Enterococcus faecalis) was 20 mm.
